# Screening results as filed in PubChem BioAssay.
# Rows were chosen to be rich in hits. Some 3.8% of all compounds tested hit in one or more screens of this group.
# Kir21 block – inhibitors of mouse Kir2.1 inward-rectifier potassium channel; HEK293-Kir2.1, FluxOR thallium flux fluorescence; hits give low values; B-score at 10 µM; hit rate 0.85% among 310,000;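 active = fluorescence ratio B-score at or below minus 3 SD of library scores, with starting-brightness B-score within 2 SD, cut at about -4.2 in these data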;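 also: channel flux triggered by added potassium and thallium sulfate stimulus; B-score of peak minus minimum fluorescence over baseline after thallium stimulus; more negative B-score means stronger Kir2.1 block with less thallium influx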
# Target sequence (P35561 whole entry, looked up): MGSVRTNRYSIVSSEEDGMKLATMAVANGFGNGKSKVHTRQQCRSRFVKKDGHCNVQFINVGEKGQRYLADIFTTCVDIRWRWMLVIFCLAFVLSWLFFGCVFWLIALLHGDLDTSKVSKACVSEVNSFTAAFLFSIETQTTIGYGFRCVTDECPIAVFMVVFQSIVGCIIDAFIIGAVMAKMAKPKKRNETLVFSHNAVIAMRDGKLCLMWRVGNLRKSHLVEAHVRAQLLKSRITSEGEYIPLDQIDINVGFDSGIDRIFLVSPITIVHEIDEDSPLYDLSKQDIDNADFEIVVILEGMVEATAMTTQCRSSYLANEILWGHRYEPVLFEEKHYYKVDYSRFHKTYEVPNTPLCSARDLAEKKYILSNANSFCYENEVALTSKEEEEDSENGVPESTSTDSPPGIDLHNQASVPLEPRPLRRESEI
# hERG protect – hERG rescue from dofetilide block, primary screen, cell-based, CHO-hERG, FluxOR thallium flux, dofetilide IC70. hit rate 0.51% among 310,000. Voltage-gated inwardly rectifying potassium channel KCNH2 (Homo sapiens), Q12809. dofetilide IC70 present. activation (rescue from dofetilide block), less the hit threshold, % at 10 µM. AID 1511, 2009;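 active = activation above the mean of controls blocked by dofetilide plus 5 SD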;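 also: thallium influx through hERG after potassium depolarization seen as dye fluorescence rise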
# KCNQ1 inh – inhibitors of human KCNQ1 channel, primary screen, cell-based, thallium flux, high-throughput. hit rate 1.3% among 310,000. CHO-K1 KCNQ1, FluxOR thallium flux fluorescence; hits give high values. B-score at 10 µM;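 active = compounds whose thallium flux B-score, printed positive for inhibition, exceeds three library SD while starting fluorescence stays within three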;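 also: channel opened by potassium depolarization with thallium stimulus after 20 min compound exposure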
# KCNK3 block – human KCNK3 channel inhibitors, primary screen, CHO cells, FluxOR thallium flux, B-score. B-score at 10 µM. hit rate 0.84% among 340,000. FluxOR fluorescence; hits give low values;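 active = B-score under library mean minus 4 SD, starting fluorescence ratio at most library mean plus 5 SD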;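 also: more negative B-score means stronger inhibition of thallium flux through KCNK3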
# KCNQ1 pot – potentiators or activators of KCNQ1 channel, primary screen, cell-based, thallium flux, high-throughput; CHO-K1 KCNQ1, thallium flux FluxOR fluorescence; hits give high values; hit rate 0.35% among 310,000; AID 2648, 2010; B-score at 10 µM;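 active = fluorescence ratio B-score, a plate-corrected score, at least three library SD, with initial intensity B-score within 5 SD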
#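 System: CHO-K1 cells stably expressing KCNQ1 / Medium: assay buffer for compound exposure, DMSO matched across wells / Reagent: thallium- and potassium-containing depolarizing buffer / Compound: one concentration, matched DMSO / Incubation: 20 min compound pretreatment at room temperature / Measured by: kinetic FluxOR fluorescence, 10 s baseline plus 110 s post-stimulus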
# KCNK9 inh – KCNK9 potassium channel inhibitors, primary screen, HEK293 cells, thallium flux; FluxOR thallium flux fluorescence; hits give low values; B-score at 10 µM; hit rate 1.2% among 310,000;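 active = ratio B-score over 3 SD below the library mean, with starting fluorescence within 5 SD of its mean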;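 also: negative B-score means less thallium flux so channel inhibition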
# KCNQ1 block val – KCNQ1 potassium channel inhibitors, confirmation, cell-based, Tl flux, duplicate; KCNQ1 cell line, FluxOR thallium flux fluorescence; hit rate 93% among 1,600; shares compounds with KCNQ1 inh; inhibition, % at 10 µM;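 active = primary screen active, with duplicate mean exceeding buffer control mean plus 3 SD of buffer wells, cut at about 28% in these data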;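 also: 0% = buffer control ratio and 100% = XE991 inhibitor control ratio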
# CHO KCNQ1 ctr – thallium flux effects in parental CHO cells, counter-screen for KCNQ1 inhibitor project, cell-based, Tl flux | AID 588366, 2011 | shares compounds with KCNQ1 inh | hit rate 21% among 1,600 | parental CHO-K1, FluxOR thallium flux fluorescence ratio; hits give low values; zero means no signal rise above baseline | fluorescence ratio (Tl flux) at 10 µM;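 active = mean of duplicate thallium-flux fluorescence ratios in parental host cells more than 5 SD below the buffer control mean, cut at about 0.38 in these data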;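 also: ratio is peak minus minimum fluorescence divided by baseline fluorescence; actives read low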
# KCNQ1 APC inh – KCNQ1 channel inhibitors, confirmation, orthogonal assay, cell-based, automated electrophysiology; shares compounds with KCNQ1 inh; calls only at 10 µM; KCNQ1-CHO cells, automated patch clamp current; AID 624120, 2012; hit rate 20% among 490;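 active = KCNQ1 current drop exceeding 3 SD of negative control wells, seen in both duplicate runs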;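 also: steady state current during a 2 s step from -80 to +40 mV; negative values mean current inhibition and positive values mean potentiation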
# KCNQ2 inh – KCNQ2 channel inhibition, selectivity assay for KCNQ1 inhibitor project, cell-based | inhibition, % at 10 µM | KCNQ2 cells, FluxOR thallium flux fluorescence | hit rate 71% among 1,600 | shares compounds with KCNQ1 inh;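 active = mean percent inhibition of the KCNQ2 thallium signal more than 5 SD above the buffer-only control wells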;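 also: KCNQ2 expressed in CHO cells; 0% = buffer control wells and 100% = XE-991 inhibitor control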
# KCNQ1-KCNE1 inh – KCNQ1/KCNE1 channel inhibition, selectivity assay for KCNQ1 inhibitor project, CHO-K1 cells, thallium flux, FluxOR; shares compounds with KCNQ1 inh; FluxOR thallium flux fluorescence; inhibition, % at 10 µM; hit rate 77% among 1,600; AID 652147, 2013;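 active = mean percent inhibition of duplicate wells above the buffer-only control mean plus 3 SD of those controls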;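 also: 0% = buffer only wells and 100% = XE-991 inhibitor control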
# * marks the source's active call; other numbers are inactive results; i = inactive; / = no result given; + = active, no number.
SMILES,Kir21 block,hERG protect,KCNQ1 inh,KCNK3 block,KCNQ1 pot,KCNK9 inh,KCNQ1 block val,CHO KCNQ1 ctr,KCNQ2 inh,KCNQ1-KCNE1 inh,others
Cc1cc(S(=O)(=O)NC(C)C)ccc1OCC(=O)Nc1ccc2c(c1)OCCO2,-0.28,0,i,i,i,i,/,/,/,/,
O=C1c2cccc3c(O)ccc(c23)C(=O)N1Cc1ccco1,-16,-56,22*,i,i,i,+,0.011*,i,i,
COc1ccc(Nc2nc(N3CCCCC3)nc3ccccc23)c(OC)c1,-7*,-17,12*,i,i,i,98*,0.43,90%*,94%*,KCNQ1 APC inh=i
Cc1nc2ccc(NS(=O)(=O)c3ccc4c(c3)OCCO4)cc2s1,-1.8,-8,10*,i,i,i,98*,0.49,69%*,90%*,KCNQ1 APC inh=i
Cc1ccc(Cl)cc1N1CCN(C(=O)CSc2nnc3n2C(C)(C)Cc2ccccc2-3)CC1,0.79,-31,17*,-9*,i,i,148*,0.28*,145%*,+,
CCC1Sc2ccc(S(=O)(=O)Nc3ccc(OC)c(OC)c3)cc2NC1=O (stereo unspecified),-0.23,-10,7*,i,i,i,80*,0.48,69%*,i,
O=C(NC1=NCCS1)c1cc(-c2ccccc2)nn1-c1ccccc1,2,-13,i,i,i,i,/,/,/,/,
CCNc1nc(SCCOc2ccc(C)cc2)nc(N(C)C)n1,-0.42,-11,i,i,i,i,/,/,/,/,
O=C(CSc1nc(=O)n2ccccc2n1)NCc1ccc(F)cc1,0.61,-11,i,i,i,i,/,/,/,/,
c1ccc2c(Nc3ccc4c(c3)OCCO4)c3c(nc2c1)CCC3,-0.98,-13,i,i,i,i,/,/,/,/,
CC(NC(=O)Nc1nnc(C(F)(F)F)s1)(C(F)(F)F)C(F)(F)F,1.2,-45,7*,i,i,i,0,0.53,i,i,
CC(=O)c1cccc(NC(=S)NCCc2ccc(Cl)cc2)c1,-1.9,-3,8*,i,i,i,43*,0.56,i,i,
CCCOP(=O)(OCCC)C(Nc1ccc(C(=O)O)cc1)c1ccccc1 (stereo unspecified),-0.47,-3,i,i,i,i,/,/,/,/,
Cc1onc(-c2ccccc2)c1CNC(=O)Nc1cccc(Cl)c1,0.94,-12,7*,i,i,i,76*,0.5,74%*,79%*,
O=C1c2ccccc2C(=O)N1CSc1nnc2c3ccccc3n(CCc3ccccc3)c2n1,-2.7,-13,6*,i,i,i,42*,0.5,78%*,i,
CCN(CC)S(=O)(=O)c1cccc(NC(=O)c2ccc(SC)cc2OC)c1,-1.3,-4,i,i,i,i,/,/,/,/,
COc1ccc(-c2csc3ncnc(N4CCN(c5cccc(OC)c5)CC4)c23)cc1,0.21,-10,10*,i,i,i,134*,0.41,114%*,119%*,KCNQ1 APC inh=i
Cc1ccc(S(=O)(=O)c2ccc(Oc3cccc(C)c3)cc2)cc1,0.41,-16,8*,i,i,i,112*,0.41,108%*,114%*,KCNQ1 APC inh=i
O=C(Nc1ccc(N2CCOCC2)cc1)c1ccc(Cl)nc1,0.53,-3,i,i,i,i,/,/,/,/,
CC(NC(=O)Nc1ccc(Cl)c(Cl)c1)C(c1ccccc1)N1CCOCC1 (stereo unspecified),0.55,-13,9*,i,i,i,105*,0.41,81%*,79%*,KCNQ1 APC inh=+
Cc1[nH]c(=S)[nH]c(=O)c1CCC1OCCO1,0.12,-7,i,i,i,i,/,/,/,/,
COc1cc(/C=C/C(=O)OCC(=O)Nc2cc(S(=O)(=O)N3CCCC3)ccc2Cl)cc(OC)c1OC,/,/,/,i,/,/,/,/,/,/,
N#Cc1c(N2CCN(C(=O)c3ccco3)CC2)nc(-c2ccccc2)c2c1CCCC2,-0.92,-29,i,i,i,i,/,/,/,/,
O=C(c1cc(COc2ccc(F)cc2Cl)on1)N1CCc2sccc2C1,0.89,-10,i,i,i,i,/,/,/,/,
CCCn1nc(NC(=O)c2cccs2)c2cc3cccc(C)c3nc21,0.35,-10,7*,i,i,i,158*,0.32*,i,+,
SMILES,Kir21 block,hERG protect,KCNQ1 inh,KCNK3 block,KCNQ1 pot,KCNK9 inh,KCNQ1 block val,CHO KCNQ1 ctr,KCNQ2 inh,KCNQ1-KCNE1 inh,others
CCc1cc(-c2onc(C)c2-c2cscn2)c(O)cc1OC,-3.3,-11,i,i,i,i,/,/,/,/,
COC(=O)c1cc(NC(=O)Nc2cccc(Cl)c2)ccc1Cl,1.3,-12,6*,i,i,i,62*,0.52,i,i,
S=C(NCCc1ccccc1)Nc1cccc2cnccc12,0.58,-16,7*,i,i,i,29*,0.54,i,i,
CC1C(=O)C(C)C(c2cc(Cl)ccc2O)NC1c1cc(Cl)ccc1O (stereo unspecified),0.16,-16,10*,i,i,i,84*,0.43,83%*,122%*,
O=C(Nc1nc2ccc(F)cc2s1)C1CCN(S(=O)(=O)c2cc([N+](=O)[O-])ccc2Cl)CC1,0.1,-19,15*,i,i,i,158*,0.37*,118%*,198%*,
O=C(Nc1ccc(Oc2ccc3ccccc3c2)cc1)c1ccco1,0.83,-23,14*,i,i,i,150*,0.35*,i,186%*,
